Measurements from different studies.
Protocols differ between the studies behind these lines.
Target: Dual serine/threonine and tyrosine protein kinase (DSTYK, Homo sapiens, UniProt Q6XUX3)
One construct used (Q6XUX3 1-929): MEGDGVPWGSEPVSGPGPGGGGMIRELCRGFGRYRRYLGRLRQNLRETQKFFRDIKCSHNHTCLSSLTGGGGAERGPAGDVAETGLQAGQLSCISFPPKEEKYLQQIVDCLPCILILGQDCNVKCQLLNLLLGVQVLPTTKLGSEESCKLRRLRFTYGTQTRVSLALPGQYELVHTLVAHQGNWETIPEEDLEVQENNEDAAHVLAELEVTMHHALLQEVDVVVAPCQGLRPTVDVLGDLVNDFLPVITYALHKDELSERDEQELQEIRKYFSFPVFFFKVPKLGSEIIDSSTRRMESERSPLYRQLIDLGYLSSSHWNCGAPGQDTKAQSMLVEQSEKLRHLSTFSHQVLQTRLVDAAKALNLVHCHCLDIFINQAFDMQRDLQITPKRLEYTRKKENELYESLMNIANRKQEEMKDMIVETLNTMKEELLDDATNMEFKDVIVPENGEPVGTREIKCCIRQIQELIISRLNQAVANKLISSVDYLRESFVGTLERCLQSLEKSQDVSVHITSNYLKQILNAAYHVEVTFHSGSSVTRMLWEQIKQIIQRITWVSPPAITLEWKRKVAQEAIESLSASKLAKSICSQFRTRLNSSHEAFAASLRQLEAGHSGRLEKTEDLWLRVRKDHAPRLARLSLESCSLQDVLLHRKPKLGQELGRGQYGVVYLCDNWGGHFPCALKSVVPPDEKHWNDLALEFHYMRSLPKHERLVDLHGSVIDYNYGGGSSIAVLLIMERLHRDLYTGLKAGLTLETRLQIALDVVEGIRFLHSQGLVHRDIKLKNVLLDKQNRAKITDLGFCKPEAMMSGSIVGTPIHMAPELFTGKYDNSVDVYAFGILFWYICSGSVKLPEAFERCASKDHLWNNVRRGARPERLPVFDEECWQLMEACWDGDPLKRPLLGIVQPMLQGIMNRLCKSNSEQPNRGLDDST

For `O=C(c1ccc(Nc2nccc(-c3cc4ccccc4s3)n2)cc1)N1CCC(N2CCCC2)CC1`, the remaining binding was 37% (binding, competition with immobilised ligand; 1 µM).
`CC1CCCN1c1nccc(-c2cnn3ncccc23)n1` (stereo not shown) gave a remaining binding of 100% (binding; 1 µM).
`O=C(N1CCS(=O)(=O)CC1)N1C[C@H](c2ccc(OC(F)(F)F)cc2)C[C@H](c2nc(C3CC3)no2)C1` has a remaining binding of 100% (cell-free assay, competition with immobilised ligand; 1 µM).
`COc1cnc(Nc2cccc(S(N)(=O)=O)c2)nc1N1CCN(c2ccccc2)CC1` has a remaining binding of 100% (binding, competition with immobilised ligand; 1 µM).
`O=C(NCCCN1CCOCC1)c1ccc(Nc2ncc(Cl)c(-c3ccc(Cl)s3)n2)cc1` gave a remaining binding of 89% (binding, competition with immobilised ligand; 1 µM).
For `CN(C)c1nccc(-c2cnn3ncccc23)n1`, the remaining binding was 96% (binding; 1 µM).
`FC(F)(F)Oc1cccc(-c2cnc3ccc(-c4ccncc4)nn23)c1` gave a remaining binding of 49% (binding, competition with immobilised ligand; 5 µM).
`O=C(NCc1ncc(C(F)(F)F)cc1Cl)c1ccc2c(c1)C1(CCS(=O)(=O)CC1)[C@@H](C1CC1)N2S(=O)(=O)c1ccc(F)cc1` gave a remaining binding of 78% (cell-free assay, competition with immobilised ligand; 1 µM).
The remaining binding of `C[C@@H]1CCN(c2nccc(-c3cnn4ncccc34)n2)C1` is reported as 77% (binding; 1 µM).
With `CCOC(=O)c1cc2cc(-c3cc(C(=O)NCc4ccc(C(=O)O)cc4)nn3C)ccc2[nH]1` the remaining binding was 69% (cell-free assay, competition with immobilised ligand; 0.1 µM).
For `O=C(Nc1c[nH]nc1C(=O)NC1CCNCC1)c1cc(F)cc(F)c1`, the remaining binding was 87% (binding, competition with immobilised ligand; 1 µM).
The remaining binding of `CN(C)c1nccc(-c2cnc3ncccn23)n1` is reported as 78% (binding; 1 µM).
`C[C@@H]1CN(c2cc(-c3n[nH]c4ccc(OC5(C)CC5)cc34)ncn2)C[C@H](C)O1` gave a remaining binding of 77% (cell-free assay, competition with immobilised ligand; 0.1 µM).
For `N[C@@H]1CCN(c2nccc(-c3cnn4ncccc34)n2)C1`, the remaining binding was 100% (binding; 1 µM).
`O=C(c1ccc(Nc2ncc(Cl)c(-c3ccc(Cl)s3)n2)cc1)N1CCC(N2CCCC2)CC1` has a remaining binding of 14% (binding, competition with immobilised ligand; 1 µM).
`Nc1ncc2c(n1)-c1c([nH]c3ccc(C#CC4CC4)cc13)CCCC2` has a remaining binding of 19% (binding, competition with immobilised ligand; 1 µM).
With `CCN1CCN(Cc2ccc(C(=O)Nc3ccc(C)c(Oc4ccc5c(c4)CC(=O)N5)c3)cc2C(F)(F)F)CC1` the remaining binding was 100% (binding, competition with immobilised ligand; 1 µM).
The remaining binding of `CN(C)c1ncc(F)c(-c2cnn3ncccc23)n1` is reported as 69% (binding; 1 µM).
The remaining binding of `O=C1CCc2cc(Nc3cc(OC4CCOCC4)c([N+](=O)[O-])cc3Cl)ccc2N1` is reported as 90% (cell-free assay, competition with immobilised ligand; 1 µM).
`F[C@@H]1CCN(c2nccc(-c3cnn4ncccc34)n2)C1` gave a remaining binding of 100% (binding; 1 µM).
`CN(C)C(=O)Cn1cc(-c2nc(C3(c4ccc(-c5cnc(N)nc5)cc4)CC3)no2)cn1` has a remaining binding of 94% (cell-free assay, competition with immobilised ligand; 1 µM).
With `COc1ncc2cc3ccccc3nc2c1C#N` the remaining binding was 100% (cell-free assay, competition with immobilised ligand; 5 µM).
